# Experimental data taken from the EternaBench riboswitch data.
# Test system: MS2 coat protein
# Assay: apparent Kd, MS2 coat protein; higher = weaker binding; RNA-MaP array; FMN 200 µM where present
# Summary of the method: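 Stalled E. coli RNA polymerase produced the designs on Illumina sequencing-chip clusters. SNAP-549-labelled MS2 coat protein was added from 0.7 or 1.5 nM, doubling to 3 µM, without and then with constant ligand, in 100 mM Tris-HCl pH 7.5, 80 mM KCl, 4 mM MgCl2, BSA, DTT, yeast tRNA and Tween-20. The apparent Kd is the median of filtered per-cluster fits of green signal normalised to red-channel RNA signal and control-cluster median Fmax.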
# [1] = designed as: ON switch for flavin mononucleotide, no ligand
# [2] = ligand present: flavin mononucleotide, designed as: ON switch for flavin mononucleotide
# [3] = designed as: OFF switch for flavin mononucleotide, no ligand
# [4] = ligand present: flavin mononucleotide, designed as: OFF switch for flavin mononucleotide
Sequence,apparent Kd [1] [nM],apparent Kd [2] [nM],apparent Kd [3] [nM],apparent Kd [4] [nM]
GGAGACCUCACAGGAUAUGCUGGACUUUGUCCAGCAGAAGGGUGAACAUGAGGAUCACCCAUGUUGGUCUCCAAAAUAUUUAAU,882,108,,
GGAGAUUACUCAGGAUAUCGCUAGACCGACAUGAGGAUCACCCAUGUGGGUGACGCGGUGGGCUACGAGAAGGGAGAAGUGCCC,,,11.5,11.7
GGAGCACAUGAAUACAUGAGGAUCACCCAUGUCAAAAGAUAUGAGGAUAUGGAUCGGAAAACGAUCUAGAAGGCAUAGUGCUCC,28.8,6.98,,
GGAGCCGACACUGAGGAUAUUCAUAUUAAAACAUGAGGAUCACCCAUGUAGGCCAGAAGGCCUUGGGAGAAGGCAGGCCGGCUCG,377,26.5,,
GGAGCCGGCACUGAGGAUAUUCAUAUUAAAACAUGAGGAUCACCCAUGUAGGCCAGAAGGCCUUGGGAGAAGGCGGGUCGGCCCG,531,35.3,,
GGAUAGGACAGAGGAUAUACGUGCUAGAGAAACUAGCAAAAUUUCCUCACAUGAGGAUCACCCAUGUAGAAGGCUGUCCUAUCG,,,14.5,543
GGAUAGGACAGAGGAUAUACGUGCUAGAGAUACUAGCAAAAUUUCGUCACAUGAGGAUCACCCAUGUAGAAGGCUGUCCUAUCG,,,5.02,7.65
GGAUAGGACAGAGGAUAUACGUGCUAGAGAUACUAGCAACAUUUCCUCACAUGAGGAUCACCCAUGUAGAAGGCUGUCCUAUCG,,,8.16,190
GGAUAGGACAUAGGAUAUACGUGCUAGAGAUACUAGCAAAAUUUCCUCACAUGAGGAUCACCCAUGUAGAAGGCUGUCCUAUCG,,,6.73,24.5
GGAUCCAACACAGGAUAUGCUGGACUUUGUCCAGCAGAAGGGUGUACAUGAGGAUCACCCAUGUAUUGGAUCCAUAUAUUUAAU,996,80.8,,
GGAUCGAAUGUCAGGAUAUACCACUGGAUACAGUGGUAGAAGGGACAUGAGGAUCACCCAUGUGUUAUCGAUCC,,,40.4,114
GGAUCGAGUGUGAGGAUAUGCUGGUCCUAAGAUCAGCAGAAGGCACAUGAGGAUCACCCAUGUGAAAACGGUCC,,,26,182
GGAUCUAUGUAGAAGGCUGUCUUAAAAUAGGACAGAGGAUAUACAUGAGGAUCACCCAUGUACUCCUUUAAAAGGAUCCAAAUA,,,5.77,11
GGAUCUUGGGUCAGGAUAUGCUGAUAUUUUUGUCAGCAGAAGGGACAUGAGGAUCACCCAUGUGCUUGGUUUUG,,,11.2,21.8
GGAUGACAAAGUCAUCCAAUACGAACAUGAGGAUCACCCAUGUAGGAUAUGCUACUCAAAGAGUAGCAGAAGGACAUGUGUCUU,,,30,143
GGAUGACAAAGUCAUCCAAUACGACAUGAGGAUCACCCAUGUUAGGAUAUGCUACUCAAAGAGUAGCAGAAGGACAUGUGCCUU,,,23.7,33.4
GGAUGACAAAGUCAUCCAAUUCGAACAUGAGGAUCACCCAUGUAGGAUAUGCUACUCAAAGAGUAGCAGAAGGACAUGUGCCUU,,,31.7,173
GGAUGACACAGUCAUCCAAUACGAACAUGAGGAUCACCCAUGUAGGAUAUGCUACUCAAAGAGUAGCAGAAGGACAUGUGCCUU,,,39.1,257
GGAUGAGAAACUCAUCCUUAACGAACAUGAGGAUCACCCAUGUAGGAUAUGCUACUCAAAGAGUAGCAGAAGGACAUGUGCCUU,,,29.9,264
GGAUGGACCCAGAAGGGCAGAUUCCGAGGGAUUUGAGAUGAGCGGAUAUGUAGGAUAUGGGUGGACAUGAGGAUCACCCAUGUC,231,46.6,,
GGAUGGUAGGGAGGAUAUGACAUGAGGAUCACCCAUGUGAAACGUCCUAGGUCAGAAGGCCCAUAAGUCAAAACCCAAAAUGUG,,,16.7,153
GGAUUACAUGAGGAUCACCCAUGUGAGGAUAUCGAUGUCCUCCCUCCCGUGCGGGACUCGAGAAGGCACUUGGA,,,51.9,78.8
GGAUUGAAUGAGGAUAUCGUAUCGGGUACGAUGCGAGAAGGCAUGACAUGAGGAUCACCCAUGUAGUGUGGGUU,,,415,685
GGCAAAUGAGCAGGAUAUACAGUACAUGCCUAAUGGACUCACGCACAUGAGGAUCACCCAUGUACGUAGAAGGGCUCCGAGGAG,,,15.2,19.1
GGCAAUAACGAGGAUAUCGUAUCGGAAACGAUACGAGAAGGUGUAACAUGAGGAUCACCCAUGUUCCUCAAGCC,,,37.9,37.2
GGCACUGUAGGAUAUACAUGAACAAUUGGUAUCCUCAGUCCACAUGAGGAUCACCCAUGUAGAAGGAUAGAAAA,,,58.6,46.1
GGCCAAGUCGAGAAGGCCGGUAGACAUGAGGAUCACCCAUGUAGUGCGUGGAGGAUAUUGAAUGGGUGGCGUAGGACCUGCGUU,106,18.6,,
GGCCCGUCUGUUAGGAUAUUGUCGAACUUUAGCGGCGAGAAGGAACAUGAGGAUCACCCAUGUCCCAACUGGGA,,,25.5,196

Sequence,apparent Kd [1] [nM],apparent Kd [2] [nM],apparent Kd [3] [nM],apparent Kd [4] [nM]
GGCGAACGGGCUUACAUGAGGAUCACCCAUGUAGACUCAUGGUAGGAUAUGCUGUACUUUGUACAGCAGAAGGGCCGGUGAGCU,65.8,38.7,,
GGCUCAUUUACAUUAAUGUGCUGACAGGAUAUCCACGGCGGUUCCUACAUGAGGAUCACCCAUGUGGAGAAGGGUCGCUAAUGG,,,12.4,18.9
GGCUGGCAGCUAGGAUAUGGGCGGUCACAUGAGGAUCACCCAUGUCAACAUCAAAACCAGAUUAACCAGAAGGAGCUGCGGGCU,51.8,796,,
GGGACCUACGAGAAGGGCUACAUGAGGAUCACCCAUGUAAAUCUUCGGGUGGCAGGAUAUCGGCGGCUACAGGAGGGCCAGGUC,,,,38.3
GGGAGACAUGAGGAUCACCCAUGUGAAAACGUGUGAGGAUAUCAAUGGAAACCAUACUGUUGAGAAGGCACUUGUC,118,41.2,,
GGGAGACAUGAGGAUCACCCAUGUGAAAACGUGUGAGGAUAUGUAUGGAAACCAUACUGUACAGAAGGCACUUGUC,53.8,41,,
GGGAGGGAUACAGGAUAUAUGACAUGAGGAUACAUGAGACAUACAAACAUGAGGAUCACCCAUGUAUAGAAGGGUAAGGGAGGG,,,173,240
GGGAGUGGAGGGAAUAACAUGAGGAUCACCCAUGUAUGGGAGAGAAGGCAGGUCGGAGGGCGAUCUGAGGAUAUUUAGACUCUU,8.99,8.08,,
GGGCAAUAGUAGAAGGGAUAUACGAAAGGUAUAUCAGGAUAUACAUGAGGAUCACCCAUGUUCUAACAGUGAUAGUCCUCCCUA,,,24.3,171
GGGCCCGGAGGAUAUACAUGAGGAUCACCCAUGUACCCGGGUUUUAUUGGGCCCGGGUGUAGAAGGUUGGGCCC,,,14.1,13.3
GGGCCCGGAGGAUAUACAUGAGGAUCACCCAUGUAGGGUUUGGGUAUUCCCGGGCCCUGUAGAAGGCCGGGCCC,,,17.1,22.5
GGGCCGGUGGAGAAGGAGCUUGCGAAACGCAUGCUAGGAUAUCCACAUGAGGAUCACCCAUGUGGGAAUAUCUGAUUUUCACAG,,,3.82,4.76
GGGCGACAUGAGGAUCACCCAUGUAAGGAUAUACAACUGCCCACUAAAAUCUGGGCUGGUAGAAGGUGCAGAAA,,,35.7,42.8
GGGUACAUCGGAGGAUAUCAUGUAAAUACAUGAGGAUCACCCAUGUCGAGGGAGACAUCGGAGAUUGAGAAGGCCGAUGUACCG,57.4,460,,
GGGUACAUCGGAGGAUAUCAUGUAAAUACAUGAGGAUCACCCAUGUCGAUGGAGACAUCGGAGAUGGAGAAGGCCGAUGUACCG,538,102,,
GGGUACAUCGGAGGAUAUCAUGUAAAUACAUGAGGAUCACCCAUGUCGAUGGAGACAUCGGAGAUUGAGAAGGUCGAUGUACCG,197,9.52,,
GGGUACAUCGGAGGAUAUCAUGUAAAUACAUGAGGAUCACCCAUGUCGAUGGAGACAUCGGAGCUUGAGAAGGCCGAUGUACCG,36.2,6.49,,
GGGUACAUCGGAGGAUAUCAUGUAAAUACAUGAGGAUCACCCAUGUCGAUGGAGAUAUCGGAGAUUGAGAAGGCCGAUGUACCG,102,9.9,,
GGGUCCAUCGGAGGAUAUCAUGUAAAUACAUGAGGAUCACCCAUGUCGAUGGAGACAUCGGAGAUUGAGAAGGCCGAUGUACCG,209,10.5,,
GGGUGACAUGAGGAUCACCCAUGUCAGGAUAUGGGCUCGGGCUCGAAAGGGCUCGGGCUCAGAAGGGACUGCCC,,,56,170
GGGUGAUCAGGAUAUACAGAAAUGCGAAAGCAUUUCUGUAAACAUGAGGAUCACCCAUGUAGAAGGAAACUUCA,,,17.9,13.8
GGGUUACAUGAGGAUCACCCAUGUGAGGAUAUGAUACUAUGUACUUCGGUACAUAGUAUCAGAAGGCACAUAAA,,,124,122
GGGUUACAUGAGGAUCACCCAUGUGAGGAUAUGAUACUAUGUACUUCGGUACAUAGUAUCAGAAGGCACAUCCC,,,36.5,72.7
GGGUUGUGAGGAUAUUAGUUGUACGUCAAUAGACGUAUAAGUGAGAAGGCACAUGAGGAUCACCCAUGUUCCUG,,,20.8,80.1
GGUAAGAUGCAGAAGGUGUUAGCUAGAGCUACGACAUGAGGAUCACCCAUGUACUAGAAACAGUACAAGGAUAUGCAUCUUACG,19.1,6.5,,
GGUACCAUCACAGGAUAUGCUUUCCUUUGGGAAGCAGAAGGGUGUAACAUGAGGAUCACCCAUGUGGUGCCCGGGCGUGAGCCC,120,15.9,,
GGUACCUUCACAGGAUAUGCUAUCGUUUCGGUAGCAGAAGGGUGAUACAUGAGGAUCACCCAUGUGGUGCCAGGGCGUGAGCCC,842,329,,
